Assay results as given in ChEMBL document CHEMBL1130325, “Novel non-nucleoside inhibitors of human immunodeficiency virus type 1 reverse transcriptase. 6. 2-Indol-3-yl- and 2-azaindol-3-yl-dipyridodiazepinones” (J Med Chem, 1997).

What was measured:
[1] = molecular target: Human immunodeficiency virus type 1 reverse transcriptase (Human immunodeficiency virus 1, UniProt Q72547); assay: Inhibitory concentration against HIV-1 wild type reverse transcriptase
Summary of the method: (§1)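 HIV-1 RT is at 0.63 nM in 50 mM Tris pH 7.8 with 4 mM DTT, 60 mM NaCl, 2 mM MgCl2, 0.02% Chaps, 4.8 μg/mL poly(rC)/oligo(dG) and 0.45 μM [3H]dGTP. Incubation is 30 min at room temperature in triplicate wells; [3H] incorporation is read after acid precipitation, minus EDTA background.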

[2] = tested on: Human immunodeficiency virus type 1 reverse transcriptase (Human immunodeficiency virus 1), Q72547 [[…]]; assay: Inhibition against HIV-1 mutant Y188L reverse transcriptase at 1 mM
[3] = tested on: Human immunodeficiency virus type 1 reverse transcriptase (Human immunodeficiency virus 1), Q72547 [Y181C]; assay: Inhibition against HIV-1 mutant Y181C reverse transcriptase at 1 mM
[4] = molecular target: Human immunodeficiency virus type 1 reverse transcriptase (Human immunodeficiency virus 1, UniProt Q72547, Y181C); assay: Inhibitory concentration against HIV-1 mutant Y181C reverse transcriptase; summary of the method: as §1
[5] = molecular target: Human immunodeficiency virus type 1 reverse transcriptase (Human immunodeficiency virus 1) (UniProt Q72547); assay: Inhibition against HIV-1 wild type reverse transcriptase […]
[6] = molecular target: Human immunodeficiency virus type 1 reverse transcriptase (Human immunodeficiency virus 1, UniProt Q72547, V106A); assay: Inhibition against HIV-1 mutant V106A reverse transcriptase […]
[7] = molecular target: Human immunodeficiency virus type 1 reverse transcriptase (Human immunodeficiency virus 1, UniProt Q72547, K103N); assay: Inhibition against HIV-1 mutant K103N reverse transcriptase […]
[8] = molecular target: Human immunodeficiency virus type 1 reverse transcriptase (Human immunodeficiency virus 1, UniProt Q72547, Y188L); assay: Inhibitory concentration against HIV-1 mutant Y188L reverse transcriptase; summary of the method: as §1
[9] = molecular target: Human immunodeficiency virus type 1 reverse transcriptase (Human immunodeficiency virus 1, UniProt Q72547, P236L); assay: Inhibition against HIV-1 mutant P236L reverse transcriptase […]
[10] = molecular target: Human immunodeficiency virus type 1 reverse transcriptase (Human immunodeficiency virus 1, UniProt Q72547, G190A); assay: Inhibition against HIV-1 mutant G190A reverse transcriptase […]

Structure (SMILES) | IC50 [1] [nM] | inhibition [2] [%] | inhibition [3] [%] | IC50 [4] [nM] | inhibition [5] [%] | IC50 [6] [nM] | IC50 [7] [nM] | IC50 [8] [nM] | IC50 [9] [nM] | IC50 [10] [nM]
CCN1c2ncccc2C(=O)N(C)c2ccc(-c3c[nH]c4ccncc34)nc21 | 130 | 3 | 66 | 222 | 87 |  |  |  |  | 
CCN1c2ncccc2C(=O)N(C)c2ccc(-c3c[nH]c4cnccc34)nc21 | 44 | 64 | 81 | 98 | 94 | 228 | 32 | 384 | < 1 | 19
CCN1c2ncccc2C(=O)N(C)c2ccc(-c3c[nH]c4cccnc34)nc21 |  | 37 | 18 |  | 21 |  |  |  |  | 
CCN1c2ncccc2C(=O)N(C)c2ccc(-c3cc[nH]c3)nc21 | 33 | 78 | 91 | 50 | 95 | 1000 |  | 100 |  | 320
CCN1c2ncccc2C(=O)N(C)c2ccc(-c3c[nH]c4ccc(OC)cc34)nc21 | 200 | 58 | 45 | 230 | 61 | 3090 | 935 | 730 | 404 | 600
CCN1c2ncccc2C(=O)N(C)c2ccc(-c3c[nH]c4ccccc34)nc21 | 28 | 72 | 93 | 28 | 96 | 49 | 97 | 90 | 79 | 12
CCN1c2ncccc2C(=O)N(C)c2ccc(-c3c[nH]c4ncccc34)nc21 | 210 | 39 | 70 | 200 | 76 |  |  | 1300 |  | 
CCN1c2ncccc2C(=O)N(C)c2ccc(-c3c[nH]c4ccc(F)cc34)nc21 | 706 | 17 | 59 | 555 | 63 |  |  |  |  | 
